High-throughput results (PubChem BioAssay)
hDAT+cocaine – human DAT dopamine uptake with cocaine, either direction | AID 449768 | Q01959 | LLC-PK1 hDAT cells, [14C]-dopamine uptake with cocaine IC80; actives deviate in either direction | B-score at 10 µM | hit rate 1.3% among 110,000;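 active = Z score or B-score, a plate-position-corrected score, falls beyond the plate's 99.7% confidence bounds, in either direction; inactive = both scores lie inside the 99.7% bounds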;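 also: scored against the spread of the other compound wells on the same plate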
Phagocytosis inh – macrophage phagocytosis inhibition | J774A.1 macrophage IgG-bead phagocytosis, imaging | inhibition, % at 5 µM | hit rate 0.07% among 110,000 | AID 1029;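 active = inhibition above the mean of the plate negative controls plus 5 SD, cut at about 13% in these data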;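 also: phagocytic index as fraction of beads internalized from green versus red external bead signal; plate controls were DMSO negative control for no effect and cytochalasin-D positive control for full effect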
Measles CPE – protection of cells from measles virus; Measles virus-infected cells, CPE protection, absorbance; protection (pct of control), % at 4 µM; hit rate 1.5% among 140,000; AID 841; in the data active = protection mostly above about 24%, no sharp cut-off; inactive = mostly below about 26%
Pyk2 oligo antag – blocks oligomerization of human Pyk2 in cells | Q14289 | Q293 cells, Pyk2 FERM NanoBiT luminescence; stronger effect = lower value | z-score (the deposit names both 25 µM and 10 µM) | hit rate 0.83% among 99,000 | AID 1347419;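 active = Z-score of -3 or lower, scaled per plate to the spread of control and sample wells; inactive = z-score above -3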;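 also: negative z-score means lost luminescence so less FERM oligomerization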
Cav32 inh – blocks human Cav3.2 T-type calcium channel | O95180 | Cav3.2-expressing cells, Fluo-4 calcium fluorescence FDSS; stronger effect = lower value | B-score at 10 µM | hit rate 4% among 100,000 | AID 449739;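 active = single-dose well whose peak fluorescence ratio is a statistical outlier from its plate by either plate-standardised score or position-corrected B-score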
Rev-RRE block – HIV Rev-RRE protein-RNA interaction inhibition | AID 704 | inhibition, % at 8 µM | Rev peptide-RRE RNA binding, FRET | P05866 | hit rate 0.79% among 97,000;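 active = inhibition above the screen-wide mean plus 3 SD, cut at about 35% in these data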;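 also: 0% = median DMSO wells and 100% = median Neomycin B control wells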
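Test system: Cy5-tagged RRE RNA duplex with fluorescein-tagged Rev peptide; Probe or stimulus: labelled Rev peptide; Schedule: 5 min preincubation and 15 min binding, 25 °C; Signal: FRET fluorescence readout; Evaluation: % inhibition from 671/540 nm acceptor-to-donor ratio, scaled between controls; Control set: DMSO and neomycin B.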
* hit, by the source's call; [ ] = remark or other dose. This is a sample that favours compounds with a hit; in the whole collection about 5.9% have one here.

Results for Cc1ccc(-n2c(Cn3cnc4ccccc43)nnc2SCC(=O)O)cc1 ?
hDAT+cocaine: 0.0606; Measles CPE: 4.4; Pyk2 oligo antag: 1.22; Cav32 inh: 0.647; Rev-RRE block: 9.5

Results for O=C(N/N=C/c1ccccc1)c1ccc(N2CCOCC2)c([N+](=O)[O-])c1 ?
Phagocytosis inh: -0.9; Measles CPE: 20.2*

How did O=C(NCC1(c2ccccc2)CCCC1)c1ccc(Br)cc1 do in these assays?
Phagocytosis inh: -8.2; Measles CPE: 33.8

Results for CCOP(=O)(OCC)C(NC(=O)Nc1ccc(Cl)cc1)C(=O)N(CC)CC (configuration not stated) ?
Phagocytosis inh: -15.0

How did O=C(c1ccccc1)N1CCCC(c2nc3c(nnn3Cc3ccccc3)c(=O)[nH]2)C1 (configuration not stated) do in these assays?
hDAT+cocaine: 2.16; Phagocytosis inh: 0.6; Measles CPE: 2.4; Pyk2 oligo antag: -0.62; Cav32 inh: 0.266; Rev-RRE block: 0.7

How did COc1cc2cc(CN(Cc3cccs3)C(=S)Nc3cccc(C)c3)c(=O)[nH]c2cc1OC do in these assays?
Phagocytosis inh: -12.0; Measles CPE: 11.2

Results for N#CCSc1n[nH]c2nc3c(c(=O)n12)C1(CCCC1)Cc1ccccc1-3 ?
hDAT+cocaine: -0.215; Phagocytosis inh: 0.6; Measles CPE: 1.0; Pyk2 oligo antag: -2.97; Cav32 inh: -0.671

What do the screens show for `N#CC1=C(N)NC(SCC(=O)Nc2ccccc2)=C(C#N)C12CCCCC2`?
hDAT+cocaine: -2.36; Measles CPE: 11.0; Pyk2 oligo antag: -0.64; Cav32 inh: -4.99*; Rev-RRE block: 4.9

How did COc1ccc(Cc2nnc3c4cnn(C)c4ncn23)cc1 do in these assays?
hDAT+cocaine: -7.4*; Phagocytosis inh: 1.1; Measles CPE: 3.3; Pyk2 oligo antag: 0.42; Cav32 inh: -0.013; Rev-RRE block: -6.6

How did Oc1cccc(-c2nc3c4c(ncn3n2)-c2ccccc2CC42CCCC2)c1 do in these assays?
hDAT+cocaine: 1.42; Phagocytosis inh: 0.8; Measles CPE: 3.9; Pyk2 oligo antag: -3.06*; Cav32 inh: 0.53; Rev-RRE block: 7.6

What do the screens show for `c1ccc(C(c2c[nH]c3ccccc23)c2c[nH]c3ccccc23)nc1`?
hDAT+cocaine: -0.794; Phagocytosis inh: -1.1; Measles CPE: 3.9; Pyk2 oligo antag: -2.5; Rev-RRE block: 5.8

Results for Cc1ccc(Cn2c(=N)n(CC(O)COc3ccccc3)c3ccccc32)cc1 (configuration not stated) ?
hDAT+cocaine: -0.488; Phagocytosis inh: 0.4; Measles CPE: 7.0; Pyk2 oligo antag: 0.39; Cav32 inh: -2.53; Rev-RRE block: 19.2

How did Cc1cccc(N2C(=O)c3cccc4c(N5CCCCC5)c([N+](=O)[O-])cc(c34)C2=O)c1C do in these assays?
Phagocytosis inh: -3.0; Measles CPE: 15.6

How did CN(C)C=Nc1ncc2c3ccccc3n(CCN(C)C)c2c1C#N do in these assays?
hDAT+cocaine: 2.95*; Phagocytosis inh: 0.1; Measles CPE: 13.4; Pyk2 oligo antag: -1.17; Cav32 inh: 1.72; Rev-RRE block: 6.4

What do the screens show for `COc1ccc2[nH]c(=O)c(CN(C3CCCCC3)C(c3nnnn3Cc3ccco3)C(C)C)cc2c1` (configuration not stated)?
Phagocytosis inh: -0.3; Measles CPE: 12.1; Pyk2 oligo antag: 0.4; Rev-RRE block: 43.0*

What do the screens show for `COc1ccc(S(=O)(=O)N2CCCN(CC(=O)Nc3ccc4c(c3)OCO4)CC2)cc1`?
hDAT+cocaine: 1.39; Measles CPE: 16.4; Pyk2 oligo antag: -1.24; Cav32 inh: -0.439; Rev-RRE block: 8.9

What do the screens show for `CCCCN(CCCC)CP(=O)(c1ccccc1)c1ccccc1`?
hDAT+cocaine: -1.16; Phagocytosis inh: -0.6; Measles CPE: 4.7; Pyk2 oligo antag: 0.59; Cav32 inh: -5.77*; Rev-RRE block: -2.6

Results for CCOc1cc2c3c(c1)C1(Nc4ccccc4S1)C(=O)N3C(C)(C)CC2C (configuration not stated) ?
hDAT+cocaine: 0.13; Phagocytosis inh: -0.7; Measles CPE: 8.3; Pyk2 oligo antag: -0.31; Cav32 inh: -4.22*; Rev-RRE block: 1.1

What do the screens show for `COc1ccccc1C1(CC(=O)O)CCOC(C)(C)C1` (configuration not stated)?
hDAT+cocaine: -1.59; Phagocytosis inh: -0.5; Measles CPE: 32.9*; Pyk2 oligo antag: -0.18; Cav32 inh: 1.16; Rev-RRE block: 6.3

What do the screens show for `CCCC(=Nc1ccc(N)cc1)C1=C(O)C(C(=O)OC)C(C)(C)CC1=O` (configuration not stated)?
hDAT+cocaine: -0.167; Phagocytosis inh: -1.6; Measles CPE: 1.4; Pyk2 oligo antag: -0.12; Cav32 inh: -5.12*; Rev-RRE block: 2.1

What do the screens show for `Cc1ccccc1Nc1cccc2nonc12`?
Phagocytosis inh: -4.0; Measles CPE: 14.5

What do the screens show for `Cc1nc2nc(-c3ccc(Cl)cc3)cn2nc1C`?
Phagocytosis inh: -0.7; Measles CPE: 2.7; Pyk2 oligo antag: 0.8; Rev-RRE block: 12.0

How did CCOC(=O)c1ccc(NC(=O)c2cn(CCC#N)nc2-c2ccc3c(c2)OCCO3)cc1 do in these assays?
Phagocytosis inh: -5.0; Measles CPE: 12.7

Results for COc1ccc(NC(=O)c2oc3ccccc3c2NC(=O)c2ccco2)cc1 ?
hDAT+cocaine: -0.287; Phagocytosis inh: -1.2; Measles CPE: 16.5; Pyk2 oligo antag: -3.05*; Cav32 inh: -1.69; Rev-RRE block: 6.8

What do the screens show for `COc1ccc(-c2cn3nc4c(nc3n2)CCCC4)cc1`?
Phagocytosis inh: -0.8; Measles CPE: 3.6; Pyk2 oligo antag: -0.35; Rev-RRE block: 97.9*[fluorescence artefact?]

How did Cc1cc(C)c(COc2ccc(/C=N/n3c(C)n[nH]c3=S)cc2)c(C)c1 do in these assays?
Phagocytosis inh: -9.2; Measles CPE: 8.4

Results for Clc1ccc2nsnc2c1NC1=NCCN1 ?
hDAT+cocaine: -0.937

Results for CCc1c(C)nc2ncnn2c1N1CCCC(C(=O)Nc2cc(F)ccc2C)C1 (configuration not stated) ?
hDAT+cocaine: 1.04; Phagocytosis inh: -0.8; Measles CPE: 7.0; Pyk2 oligo antag: 1.66; Cav32 inh: 0.0201; Rev-RRE block: -4.2

Results for Cc1ccc2c(c1)N1C(=O)c3ccccc3C1C1=C(CC(C)(C)CC1=O)N2 (configuration not stated) ?
hDAT+cocaine: 0.686; Measles CPE: 6.0; Pyk2 oligo antag: -0.36; Cav32 inh: -0.635; Rev-RRE block: -3.8

Results for Cc1ccc(S(=O)(=O)N(CC(=O)N2CCOCC2)C2CCCCC2)cc1 ?
hDAT+cocaine: -0.627; Measles CPE: 17.4*; Pyk2 oligo antag: -0.17; Cav32 inh: 0.365; Rev-RRE block: -2.9

Results for CC(C)c1ccc(C(C(=O)NC(C)(C)C)N(C(=O)CNC(=O)c2ccco2)c2cccnc2)cc1 (configuration not stated) ?
hDAT+cocaine: 0.816; Measles CPE: 8.9; Pyk2 oligo antag: 0.28; Cav32 inh: 0.361; Rev-RRE block: -3.0
